Results as given in ChEMBL document CHEMBL1140872, “Discovery of a potent and selective inhibitor for human carbonyl reductase 1 from propionate scanning applied to the macrolide zearalenone” (Bioorg Med Chem, 2009).

Columns and labels:
[1] = organism: Homo sapiens; assay: Binding affinity to human recombinant DYRK1 expressed in Escherichia coli assessed as thermal shift by differential scanning fluorimetry
Procedure, shortened: (§1)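 Thermal-shift (DSF) binding assay with purified recombinant catalytic domains or proteins carrying an N- or C-terminal His6 tag or GST fusion. Purity was >95% by SDS/PAGE and identity was confirmed by MS. Protein was at 2 µM final in 10 mM HEPES pH 7.5 and 150 mM NaCl. Tm shift is reported, with 2 °C as the threshold for binding.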

[2] = target: Heat shock protein HSP90 (Homo sapiens) (UniProt P07900+P08238)
[3] = target: T1, Carbonyl reductase [NADPH] 1 (Homo sapiens) (UniProt P16152); assay: Binding affinity to human recombinant carbonyl reductase 1 expressed in Escherichia coli assessed as NADPH oxidation at 200 uM relative to isatin
T1 sequence (whole entry): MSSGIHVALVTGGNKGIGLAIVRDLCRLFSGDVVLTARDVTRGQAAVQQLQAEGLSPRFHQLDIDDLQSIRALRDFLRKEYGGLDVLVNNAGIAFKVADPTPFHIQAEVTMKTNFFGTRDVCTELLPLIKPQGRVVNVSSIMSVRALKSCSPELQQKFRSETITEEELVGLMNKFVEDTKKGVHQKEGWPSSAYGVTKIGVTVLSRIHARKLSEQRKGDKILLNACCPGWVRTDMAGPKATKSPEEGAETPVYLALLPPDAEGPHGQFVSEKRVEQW
Procedure, shortened: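 Substrate test used 200 nM purified CBR1 and 200 µM NADPH, injected onto compound at 200 µM in 50 mM sodium phosphate pH 6.8 with 1 mM MgCl2. NADPH oxidation was read as the fluorescence decrease at 460 nm (excitation 355 nm). Rate came from linear regression after normalizing to the fluorescence rise on injection. Run in triplicate and expressed as % of the isatin rate.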

[4] = target: T2, Cyclin-G-associated kinase (Homo sapiens) (UniProt O14976); assay: Binding affinity to human recombinant GAK expressed in Escherichia coli assessed as thermal shift by differential scanning fluorimetry; procedure, shortened: as §1
T2 sequence (whole entry): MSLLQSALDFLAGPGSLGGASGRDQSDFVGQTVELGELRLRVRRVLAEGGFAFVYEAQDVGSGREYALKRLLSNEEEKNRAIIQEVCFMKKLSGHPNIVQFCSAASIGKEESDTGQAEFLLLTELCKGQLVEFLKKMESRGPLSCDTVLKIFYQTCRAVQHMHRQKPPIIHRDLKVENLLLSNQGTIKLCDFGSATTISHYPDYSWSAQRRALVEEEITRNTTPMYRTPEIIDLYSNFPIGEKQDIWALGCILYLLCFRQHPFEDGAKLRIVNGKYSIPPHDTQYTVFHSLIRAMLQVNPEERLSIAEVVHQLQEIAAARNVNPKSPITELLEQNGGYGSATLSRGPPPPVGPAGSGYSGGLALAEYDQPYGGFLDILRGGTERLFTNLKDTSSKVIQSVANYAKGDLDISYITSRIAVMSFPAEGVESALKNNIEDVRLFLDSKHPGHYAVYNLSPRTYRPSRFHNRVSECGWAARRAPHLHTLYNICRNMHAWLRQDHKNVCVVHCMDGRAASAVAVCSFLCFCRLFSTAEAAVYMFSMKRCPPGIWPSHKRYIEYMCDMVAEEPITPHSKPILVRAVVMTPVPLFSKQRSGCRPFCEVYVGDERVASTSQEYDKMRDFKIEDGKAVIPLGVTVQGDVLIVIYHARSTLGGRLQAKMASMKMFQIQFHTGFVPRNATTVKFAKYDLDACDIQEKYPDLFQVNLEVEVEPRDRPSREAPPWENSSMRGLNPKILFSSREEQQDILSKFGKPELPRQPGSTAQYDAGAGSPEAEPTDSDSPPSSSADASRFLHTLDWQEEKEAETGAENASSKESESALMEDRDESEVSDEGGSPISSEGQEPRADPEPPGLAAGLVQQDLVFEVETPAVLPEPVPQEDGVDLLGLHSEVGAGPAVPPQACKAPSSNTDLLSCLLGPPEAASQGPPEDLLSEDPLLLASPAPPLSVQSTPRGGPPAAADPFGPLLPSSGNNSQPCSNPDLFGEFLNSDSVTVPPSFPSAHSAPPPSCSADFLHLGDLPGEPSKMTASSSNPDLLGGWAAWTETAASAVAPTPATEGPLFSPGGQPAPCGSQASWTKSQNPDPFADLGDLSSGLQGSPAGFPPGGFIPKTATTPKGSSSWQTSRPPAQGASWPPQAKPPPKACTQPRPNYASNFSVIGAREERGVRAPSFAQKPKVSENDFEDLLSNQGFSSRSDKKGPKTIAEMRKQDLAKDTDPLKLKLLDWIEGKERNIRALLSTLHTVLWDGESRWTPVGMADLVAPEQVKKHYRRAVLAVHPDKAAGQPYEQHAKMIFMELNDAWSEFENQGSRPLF

[5] = target: Serine/threonine-protein kinase 10 (Homo sapiens) (UniProt O94804); assay: Binding affinity to human recombinant LOK expressed in Escherichia coli assessed as thermal shift by differential scanning fluorimetry; procedure, shortened: as §1
[6] = target: T3, Carbonyl reductase [NADPH] 3 (Homo sapiens) (UniProt O75828); assay: Binding affinity to human recombinant carbonyl reductase 3 expressed in Escherichia coli assessed as thermal shift by differential scanning fluorimetry in presence of NADPH; procedure, shortened: as §1
T3 sequence (whole entry): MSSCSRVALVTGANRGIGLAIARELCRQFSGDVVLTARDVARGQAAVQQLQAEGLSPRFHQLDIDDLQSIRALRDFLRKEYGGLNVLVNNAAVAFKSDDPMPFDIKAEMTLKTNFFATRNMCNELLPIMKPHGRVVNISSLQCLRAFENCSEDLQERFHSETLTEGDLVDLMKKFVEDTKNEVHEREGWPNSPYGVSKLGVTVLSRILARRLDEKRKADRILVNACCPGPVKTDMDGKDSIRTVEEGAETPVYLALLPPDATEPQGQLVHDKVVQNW

[7] = target: STE20-like serine/threonine-protein kinase (Homo sapiens) (UniProt Q9H2G2); assay: Binding affinity to human recombinant SLK expressed in Escherichia coli assessed as thermal shift by differential scanning fluorimetry; procedure, shortened: as §1
[8] = target: T4, Carbonyl reductase [NADPH] 1 (Homo sapiens, UniProt P16152); assay: Binding affinity to human recombinant carbonyl reductase 1 expressed in Escherichia coli assessed as NADPH oxidation using isatin as substrate
T4 sequence (P16152 whole entry): T1 sequence (whole entry)
Procedure, shortened: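 Purified recombinant CBR1 (200 nM) and NADPH were added to compound in 50 mM sodium phosphate, pH 6.8, 1 mM MgCl2. NADPH oxidation was followed as the fluorescence decrease at 460 nm (excitation 355 nm). Rates came from linear regression after normalising to the fluorescence rise at injection. Compounds were titrated at two isatin levels, with no-protein background subtracted. Sigmoidal fit gave IC50, then Ki from the isatin concentration.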

Chain of STE20-like serine/threonine-protein kinase (Homo sapiens) (Q9H2G2 whole entry, looked up): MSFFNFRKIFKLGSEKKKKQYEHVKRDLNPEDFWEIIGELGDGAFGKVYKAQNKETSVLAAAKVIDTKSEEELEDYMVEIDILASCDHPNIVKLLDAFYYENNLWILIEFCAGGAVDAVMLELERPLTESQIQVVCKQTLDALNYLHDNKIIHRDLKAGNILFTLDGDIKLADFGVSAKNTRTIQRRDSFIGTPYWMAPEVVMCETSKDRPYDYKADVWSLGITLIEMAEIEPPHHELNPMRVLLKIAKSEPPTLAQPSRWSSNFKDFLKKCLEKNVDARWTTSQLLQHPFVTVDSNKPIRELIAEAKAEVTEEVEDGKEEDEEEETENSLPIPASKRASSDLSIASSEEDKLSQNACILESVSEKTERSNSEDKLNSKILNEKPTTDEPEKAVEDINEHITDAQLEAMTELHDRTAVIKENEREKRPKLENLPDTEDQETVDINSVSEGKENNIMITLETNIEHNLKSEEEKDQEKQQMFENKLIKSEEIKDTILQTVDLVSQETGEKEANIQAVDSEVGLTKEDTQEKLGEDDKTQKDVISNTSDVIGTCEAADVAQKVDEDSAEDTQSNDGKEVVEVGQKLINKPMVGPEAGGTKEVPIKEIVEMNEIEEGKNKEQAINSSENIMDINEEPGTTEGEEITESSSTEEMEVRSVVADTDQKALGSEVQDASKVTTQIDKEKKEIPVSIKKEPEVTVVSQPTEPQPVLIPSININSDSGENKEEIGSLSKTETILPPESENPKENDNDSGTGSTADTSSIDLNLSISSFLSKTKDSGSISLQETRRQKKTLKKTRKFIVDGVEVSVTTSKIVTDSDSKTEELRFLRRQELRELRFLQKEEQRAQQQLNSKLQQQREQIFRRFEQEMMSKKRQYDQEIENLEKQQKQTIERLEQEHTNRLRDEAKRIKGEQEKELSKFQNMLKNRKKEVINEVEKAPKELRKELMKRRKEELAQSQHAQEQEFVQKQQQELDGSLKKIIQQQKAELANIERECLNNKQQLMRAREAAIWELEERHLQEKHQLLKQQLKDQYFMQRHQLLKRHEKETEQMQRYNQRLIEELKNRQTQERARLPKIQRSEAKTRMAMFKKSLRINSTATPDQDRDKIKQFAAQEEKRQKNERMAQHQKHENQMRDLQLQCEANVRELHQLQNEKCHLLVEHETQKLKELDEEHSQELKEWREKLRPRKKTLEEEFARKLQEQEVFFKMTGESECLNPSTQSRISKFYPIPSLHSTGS
Chain of Serine/threonine-protein kinase 10 (Homo sapiens) (O94804 whole entry, looked up): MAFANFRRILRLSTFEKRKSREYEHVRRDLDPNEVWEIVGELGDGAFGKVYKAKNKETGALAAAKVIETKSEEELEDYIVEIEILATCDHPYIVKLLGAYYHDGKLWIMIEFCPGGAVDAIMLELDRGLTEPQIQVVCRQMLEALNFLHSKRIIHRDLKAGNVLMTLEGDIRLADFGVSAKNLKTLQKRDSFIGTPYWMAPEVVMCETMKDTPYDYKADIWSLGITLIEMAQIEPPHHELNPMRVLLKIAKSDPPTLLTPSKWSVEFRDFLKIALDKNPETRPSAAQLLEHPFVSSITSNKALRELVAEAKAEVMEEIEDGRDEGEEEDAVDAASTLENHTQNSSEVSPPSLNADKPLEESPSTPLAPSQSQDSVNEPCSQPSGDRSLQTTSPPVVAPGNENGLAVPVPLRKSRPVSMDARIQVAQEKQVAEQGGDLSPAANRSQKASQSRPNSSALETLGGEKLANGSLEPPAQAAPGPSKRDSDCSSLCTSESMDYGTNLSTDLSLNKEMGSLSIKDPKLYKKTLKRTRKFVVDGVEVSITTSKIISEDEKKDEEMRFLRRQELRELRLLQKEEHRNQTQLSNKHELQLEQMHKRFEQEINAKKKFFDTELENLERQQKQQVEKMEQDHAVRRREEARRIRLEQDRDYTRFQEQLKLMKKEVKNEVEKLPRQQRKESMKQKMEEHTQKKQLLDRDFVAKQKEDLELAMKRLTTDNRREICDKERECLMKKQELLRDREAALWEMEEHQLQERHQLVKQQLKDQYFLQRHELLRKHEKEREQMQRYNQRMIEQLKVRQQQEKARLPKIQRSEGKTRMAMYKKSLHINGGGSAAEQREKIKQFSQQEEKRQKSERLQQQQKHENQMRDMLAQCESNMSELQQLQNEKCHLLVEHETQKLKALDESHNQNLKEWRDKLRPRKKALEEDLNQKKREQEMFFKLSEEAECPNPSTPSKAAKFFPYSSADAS

SMILES: C[C@H]1CCCC(=O)CCC/C=C/c2cc(O)cc(O)c2C(=O)O1
- Tm [1]: < 2 °C
- Tm [2]: 2.3 °C
- Activity [3]: 5.7%
- Tm [4]: 2.4 °C
- Tm [5]: 4.6 °C
- Tm [6]: < 2 °C
- Tm [7]: 4.4 °C

SMILES: COc1cc(O)c2c(c1)/C=C/CC[C@H](C)C(=O)CCC[C@H](C)OC2=O
- Tm [1]: < 2 °C
- Tm [2]: < 2 °C
- Activity [3]: 1.5%
- Tm [4]: < 2 °C
- Tm [5]: < 2 °C
- Tm [6]: < 2 °C
- Tm [7]: 2.5 °C

SMILES: COc1cc2c(c(OC)c1)C(=O)O[C@@H](C)CCC[C@@H](O)[C@@H](C)CC/C=C/2
- Tm [1]: < 2 °C
- Tm [2]: < 2 °C
- Tm [4]: < 2 °C
- Tm [5]: < 2 °C
- Tm [6]: < 2 °C
- Tm [7]: < 2 °C

SMILES: C[C@H]1CCCC(=O)[C@@H](C)CC/C=C/c2cc(O)cc(O)c2C(=O)O1
- Tm [1]: < 2 °C
- Tm [2]: < 2 °C
- IC50 [8]: 210 nM
- Ki [8]: 40 nM
- Tm [4]: 2.9 °C
- Tm [5]: < 2 °C
- Tm [6]: < 2 °C
- Tm [7]: 3.5 °C

SMILES: COc1cc2c(c(OC)c1)C(=O)O[C@@H](C)CCCC(=O)[C@@H](C)CC/C=C/2
- Tm [1]: < 2 °C
- Tm [2]: < 2 °C
- Activity [3]: 31.3%
- Tm [4]: < 2 °C
- Tm [5]: < 2 °C
- Tm [6]: < 2 °C
- Tm [7]: < 2 °C

SMILES: COC1=C2C[C@@H](C)C[C@H](OC)[C@H](O)[C@@H](C)/C=C(\C)[C@H](OC(N)=O)[C@@H](OC)/C=C\C=C(/C)C(=O)NC(=CC1=O)C2=O
- Tm [1]: < 2 °C
- Tm [4]: < 2 °C
- Tm [5]: < 2 °C
- Tm [6]: < 2 °C
- Tm [7]: < 2 °C

SMILES: C[C@@H]1C[C@H]2O[C@@H]2/C=C\C=C\C(=O)Cc2c(Cl)c(O)cc(O)c2C(=O)O1 [RADICICOL]
- Tm [1]: < 2 °C
- IC50 [8]: 3270 nM
- Ki [8]: 520 nM
- Tm [4]: < 2 °C
- Tm [5]: < 2 °C
- Tm [6]: < 2 °C
- Tm [7]: < 2 °C
